Measurements pooled from the literature.
Protocols differ between the studies behind these lines.

SMILES	target or system	test	setting	quantity	result
O=C(NC(=S)Nc1ccccn1)c1cccs1	Leishmania donovani	parasite growth, resazurin	promastigote	IC50	1260 nM
Cc1c(Cc2ccccc2)c(=O)oc2c(C)c(OCC(=O)NN=Cc3ccco3)ccc12	PC-3	cell growth or viability, MTT	250 µg/mL	viability	11.1%
Cc1cccc(/C=C/C(=O)Nc2cccc(-c3ccnc(N4CCC(CO)CC4)c3)c2)c1	A549	cell growth or viability, MTT	5 µM	inhibition	52.9%
O=C1O[C@H]([C@@H](O)CO)C(O)=C1O		ABTS scavenging		IC50	350000 nM
O=C(NC(=S)Nc1ccccc1O)c1ccco1	Leishmania donovani	parasite growth, resazurin	promastigote	IC50	2460 nM
O=C(C=Cc1ccccc1)Nc1cccc(-c2ccnc(N3CCC(O)CC3)c2)c1	A549	cell growth or viability, MTT	5 µM	inhibition	54.8%
COc1cccc2c1C(=O)c1c(O)c3c(c(O)c1C2=O)C[C@@](O)(C(=O)CO)C[C@@H]3O[C@H]1C[C@H](N)[C@H](O)[C@H](C)O1	A549	cell growth or viability, MTT	25 µg/mL, 48 h, serum-free	viability	38.2%
C=CC(=O)NC1CCN(c2ncc3ncnc(Nc4ccc(Oc5ccc6c(c5)ncn6C)c(C)c4)c3n2)CC1	NCI-H2170	cell growth or viability		EC50	38 nM
Cc1c(C)c2c(c(C)c1O)CCC(C)(C(=O)O)O2 (stereo not shown)		ABTS scavenging		IC50	160000 nM
Cc1c(Cc2ccccc2)c(=O)oc2c(C)c(OCC(=O)NN=Cc3ccc(Cl)cc3)ccc12	PC-3	cell growth or viability, MTT	250 µg/mL	viability	29%
O=C(NC(=S)Nc1ccccn1)c1ccco1	Leishmania donovani	parasite growth, resazurin	promastigote	IC50	2300 nM
CCCOc1ccc2c(C)c(CC)c(=O)oc2c1C	PC-3	cell growth or viability, MTT	250 µg/mL	viability	26.3%
CCCCCCCCCCCCCCCCOP(=O)([O-])OCC[N+](C)(C)C	Leishmania donovani	parasite growth, resazurin	promastigote	IC50	1970 nM
C=CCNC(=S)NNC(=O)COc1ccc2c(C)c(CC)c(=O)oc2c1C	PC-3	cell growth or viability, MTT	31.25 µg/mL	viability	99.9%
O=C(NC(=S)Nc1cccc(O)c1)c1ccco1	Leishmania donovani	parasite growth, resazurin	promastigote	IC50	480 nM
O=C1O[C@H]([C@@H](O)CO)C(O)=C1O		ABTS scavenging, absorbance	30 min	IC50	11300 nM
